The text below walks through data of ChEMBL document CHEMBL3108740, “Design, synthesis, and biological evaluation of 1-phenylpyrazolo[3,4-e]pyrrolo[3,4-g]indolizine-4,6(1H,5H)-diones as new glycogen synthase kinase-3β inhibitors” (J Med Chem, 2013).

The target in data set [1] is T1, Glycogen synthase kinase-3 beta (Homo sapiens, UniProt P49841). The data set is described as follows: Inhibition of GSK-3beta (unknown origin) using (RREGGMSRPAS(p)VDG as substrate assessed as 32P[gamma-ATP] incorporation into substrate after 15 mins by autoradiography.
Target sequence in this assay (P49841 whole entry): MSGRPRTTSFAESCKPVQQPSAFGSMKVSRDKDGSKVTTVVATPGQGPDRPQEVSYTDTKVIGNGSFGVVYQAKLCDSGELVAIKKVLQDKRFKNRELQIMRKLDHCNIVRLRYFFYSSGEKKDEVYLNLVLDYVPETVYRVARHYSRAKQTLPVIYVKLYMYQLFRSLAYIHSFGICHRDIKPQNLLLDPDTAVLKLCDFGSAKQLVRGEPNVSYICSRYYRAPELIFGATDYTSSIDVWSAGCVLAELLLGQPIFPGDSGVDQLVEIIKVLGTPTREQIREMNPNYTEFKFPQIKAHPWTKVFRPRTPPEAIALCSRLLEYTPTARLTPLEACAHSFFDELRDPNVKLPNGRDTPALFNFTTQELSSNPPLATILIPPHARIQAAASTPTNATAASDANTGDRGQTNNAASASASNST
The target in data set [2] is T1, Glycogen synthase kinase-3 beta. Description: Inhibition of human GSK-3beta-mediated tau phosphorylation in doxycycline/synthetic tau fibril-induced HEK293 cells assessed as increase in faster-mobility 17025 band at 1 uM after 48 hrs by Immunoblotting analysis. Format: cell-based. In outline:
(§1)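 HEK-293 cells express full-length 4-repeat tau (T40) carrying P301L under a doxycycline-regulated promoter. Doxycycline induces expression; 48 h later cells are seeded with synthetic fibrils made from recombinant tau. They are then treated with 1 µM compound or vehicle for 48 h, with non-fibril cells as controls. Lysates are immunoblotted with AT180 (pT231/pS235), 17025 (total tau) and GAPDH as loading control.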
For orientation: In western blotting, separated proteins are transferred to a membrane and probed.
Target sequence in this assay (P49841 whole entry, looked up): as the sequence (P49841 whole entry) above

Data set [3] shares this target. The data set is described as follows: Inhibition of human GSK-3beta-mediated tau phosphorylation in doxycycline/synthetic tau fibril-induced HEK293 cells assessed as increase in faster-migrating AT180 band at 1 uM after 48 hrs by Immunoblotting analysis. The format is cell-based. The procedure, abridged:
as §1
Target sequence in this assay (P49841 whole entry, looked up): as the sequence (P49841 whole entry) above

Data set [4] has the same target. Description: Inhibition of GSK3beta in human NCI/ADR-RES cells up to 5 uM. The format is cell-based. In outline: (§2)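 Ovarian carcinoma OVCAR-8 cells and their cognate P-glycoprotein-overexpressing line NCI/ADR-RES. Compound tested at concentrations up to 5 µM.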
Target sequence in this assay (P49841 whole entry, looked up): as the sequence (P49841 whole entry) above
Data set [5] concerns the target Serine/threonine-protein kinase RAF and Dual specificity mitogen-activated protein kinase kinase 1 (Raf/MEK) (Homo sapiens) (UniProt P04049+Q02750). The data set is described as follows: Inhibition of human RAF1/MEK1 at 1 uM. Format: protein assay. In outline:
(§3)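 Selectivity panel of 17 human protein kinases, each tested at a single 1 µM concentration. Read-out was percent inhibition of kinase activity. Values are the average of two independent measurements.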

In data set [6] the target is cAMP-dependent protein kinase catalytic subunit alpha (Homo sapiens) (UniProt P17612). The data set is described as follows: Inhibition of human PKAalpha at 1 uM. The procedure, abridged: as §3
Data set [7] has as its target T2, Serine/threonine-protein kinase Sgk1 (Homo sapiens) (UniProt O00141).
T2 sequence (whole entry): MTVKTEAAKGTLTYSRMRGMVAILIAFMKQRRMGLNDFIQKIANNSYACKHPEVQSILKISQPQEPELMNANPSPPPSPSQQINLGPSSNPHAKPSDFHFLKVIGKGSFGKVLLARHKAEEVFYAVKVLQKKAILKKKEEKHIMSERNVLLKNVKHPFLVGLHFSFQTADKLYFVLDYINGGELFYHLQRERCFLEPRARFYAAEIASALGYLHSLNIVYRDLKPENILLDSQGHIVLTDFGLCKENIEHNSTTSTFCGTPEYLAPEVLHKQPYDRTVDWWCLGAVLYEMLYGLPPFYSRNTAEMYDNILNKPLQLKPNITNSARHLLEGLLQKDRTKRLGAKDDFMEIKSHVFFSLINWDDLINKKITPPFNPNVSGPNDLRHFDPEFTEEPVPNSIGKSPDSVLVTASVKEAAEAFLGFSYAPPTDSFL
The data set is described as follows: Inhibition of human recombinant SGK1 using ATP/Ulight-RRRSLLE as substrate at 1 uM after 30 mins by LANCE assay. The procedure, abridged: as §3
(In TR-FRET formats the signal depends on donor and acceptor labels being close together.)

For data set [8], the target named is Rho-associated protein kinase 1 (Homo sapiens) (UniProt Q13464). Description: Inhibition of human recombinant ROCK1 using ATP/Ulight-RRRSLLE as substrate at 1 uM after 30 mins by LANCE assay. The procedure, abridged:
as §3

The target of data set [9] is Proto-oncogene tyrosine-protein kinase receptor Ret (Homo sapiens) (UniProt P07949). The data set is described as follows: Inhibition of human recombinant RET expressed in insect cells using ATP/biotinyl-betaAbetaAbetaAAEEEEYFELVAKKK as substrate at 1 uM after 30 mins by HTRF assay. The procedure, abridged:
as §3

The species named for data set [10] is Homo sapiens. The data set is described as follows: Inhibition of human recombinant PKA alpha expressed in Escherichia coli using ATP/Ulight-RRRSLLE as substrate at 1 uM after 10 mins by LANCE assay. The procedure, abridged: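 Single-concentration (1 µM) percent inhibition within a 17-member human kinase panel. Values are the average of two independent measurements.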

For data set [11], the target named is T1, Glycogen synthase kinase-3 beta. The data set is described as follows: Inhibition of human GSK-3beta-mediated tau phosphorylation in doxycycline/synthetic tau fibril-induced HEK293 cells assessed as decrease in slow mobility of AT180 band at 1 uM after 48 hrs by Immunoblotting analysis. Format: cell-based. In outline: as §1
Target sequence in this assay (P49841 whole entry, looked up): as the sequence (P49841 whole entry) above
Data set [12] addresses T3, Mitogen-activated protein kinase 13 (Homo sapiens) (UniProt O15264).
T3 sequence (whole entry): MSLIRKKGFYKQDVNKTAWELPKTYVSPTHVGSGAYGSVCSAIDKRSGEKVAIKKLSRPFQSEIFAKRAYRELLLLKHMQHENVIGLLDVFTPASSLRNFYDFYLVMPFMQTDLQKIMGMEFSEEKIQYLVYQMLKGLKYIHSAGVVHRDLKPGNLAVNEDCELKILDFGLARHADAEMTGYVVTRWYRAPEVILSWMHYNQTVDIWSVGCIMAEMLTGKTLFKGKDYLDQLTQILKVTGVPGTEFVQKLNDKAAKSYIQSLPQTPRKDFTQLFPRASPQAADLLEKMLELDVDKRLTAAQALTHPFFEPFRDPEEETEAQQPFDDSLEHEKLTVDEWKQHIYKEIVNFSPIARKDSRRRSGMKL
Description: Inhibition of human recombinant P38delta expressed in Escherichia coli using ATP/Ulight-CFFKNIVTPRTPPPSQGK-amide as substrate at 1 uM after 15 mins by LANCE assay. The procedure, abridged: as §3

Data set [13] addresses Leucine-rich repeat serine/threonine-protein kinase 2 (Homo sapiens) (UniProt Q5S007). Description: Inhibition of human recombinant LRRK2 expressed in insect cells using ATP/Ulight-RRRSLLE as substrate at 1 uM after 60 mins by LANCE assay. The procedure, abridged: as §3
For data set [14], the target named is Vascular endothelial growth factor receptor 2 (Homo sapiens) (UniProt P35968). The data set is described as follows: Inhibition of human recombinant VGFR2 expressed in insect sf9 cells using ATP/Ulight-CAGAGAIETDKEYYTVKD as substrate at 1 uM after 60 mins by LANCE assay. In outline: as §3
In data set [15] the target is Mitogen-activated protein kinase 3 (Homo sapiens) (UniProt P27361). The data set is described as follows: Inhibition of human recombinant ERK1 expressed in Escherichia coli using ATP/Ulight-CFFKNIVTPRTPPPSQGK-amide as substrate at 1 uM after 30 mins by LANCE assay. The procedure, abridged:
as §3

The target of data set [16] is Cyclin-dependent kinase 5/CDK5 activator 1 (Homo sapiens) (UniProt Q00535+Q15078). Description: Inhibition of human recombinant CDK5/p35 expressed in insect cells using ATP/Ulight-CFFKNIVTPRTPPPSQGK-amide as substrate at 1 uM after 60 mins by LANCE assay. In outline:
as §3

In data set [17] the target is Calcium/calmodulin-dependent protein kinase type II subunit alpha (Homo sapiens) (UniProt Q9UQM7). The data set is described as follows: Inhibition of human recombinant CaMK2alpha using ATP/Ulight-CGSGSGRPRTSSFAEG as substrate at 1 uM after 30 mins by LANCE assay. The procedure, abridged: as §3
For data set [18], the target named is Tyrosine-protein kinase Fyn (Homo sapiens) (UniProt P06241). The data set is described as follows: Inhibition of human recombinant Fyn expressed in insect cells using ATP/biotinyl-betaAbetaAbetaAYQAEENTYDEYEN as substrate at 1 uM after 60 mins by HTRF assay. The procedure, abridged: as §3
For data set [19], the target named is Platelet-derived growth factor receptor beta (Homo sapiens) (UniProt P09619). The data set is described as follows: Inhibition of human recombinant PDGFRbeta expressed in insect cells using ATP/Ulight-PolyGAT[EAY(1:1:1)]n as substrate at 1 uM after 30 mins by LANCE assay. The procedure, abridged: as §3
For data set [20], the target named is Receptor-type tyrosine-protein kinase FLT3 (Homo sapiens) (UniProt P36888). The data set is described as follows: Inhibition of human FLT3 at 1 uM. In outline:
as §3

Data set [21] deals with Glycogen synthase kinase-3 alpha (Homo sapiens) (UniProt P49840). Description: Inhibition of human recombinant GSK-3alpha using ATP/Ulight-CFFKNIVTPRTPPPSQGK-amide as substrate at 1 uM after 60 mins by LANCE assay. The procedure, abridged: as §3
The target in data set [22] is T4, Aurora kinase A (Homo sapiens) (UniProt O14965).
T4 sequence (whole entry): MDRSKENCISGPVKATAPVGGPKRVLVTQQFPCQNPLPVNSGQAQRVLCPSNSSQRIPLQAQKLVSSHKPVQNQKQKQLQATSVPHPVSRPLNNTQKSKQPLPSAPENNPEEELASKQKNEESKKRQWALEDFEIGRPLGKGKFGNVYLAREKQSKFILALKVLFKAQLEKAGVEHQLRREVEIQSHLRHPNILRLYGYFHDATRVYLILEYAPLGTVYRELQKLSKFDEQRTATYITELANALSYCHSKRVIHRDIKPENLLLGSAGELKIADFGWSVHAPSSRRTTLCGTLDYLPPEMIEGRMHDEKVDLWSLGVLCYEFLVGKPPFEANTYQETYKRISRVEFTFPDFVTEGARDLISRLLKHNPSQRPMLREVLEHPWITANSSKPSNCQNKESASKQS
Description: Inhibition of human recombinant Aurora A expressed in insect sf21 cells using ATP/Ulight-RRRSLLE as substrate at 1 uM after 15 mins by LANCE assay. The procedure, abridged: as §3

The species entered for data set [23] is Homo sapiens. The data set is described as follows: Selectivity ratio of IC50 for human recombinant CDK2 to IC50 for GSK-3beta (unknown origin).
In data set [24] the target is Cyclin-dependent kinase 2 (Homo sapiens, UniProt P24941). Description: Inhibition of human recombinant CDK2 using ATP/Ulight-CFFKNIVTPRTPPPSQGK-amide as substrate after 30 mins by LANCE assay.
The nature of data set [25]: Aqueous solubility of the compound at pH 7.4. Format: physicochemical.
In data set [26] the target is T1, Glycogen synthase kinase-3 beta. Description: Inhibition of GSK3beta in human OVCAR8 cells up to 5 uM. Format: cell-based. To be noted: OVCAR-8. In outline:
as §2
Target sequence in this assay (P49841 whole entry, looked up): as the sequence (P49841 whole entry) above

pIC50: −log10 of the molar value. In brackets after ≈: the same amount, converted by molar mass. Activity calls are given as the source filed them. No cut-off for these calls is given here.

Chain of Receptor-type tyrosine-protein kinase FLT3 (Homo sapiens) (P36888 whole entry): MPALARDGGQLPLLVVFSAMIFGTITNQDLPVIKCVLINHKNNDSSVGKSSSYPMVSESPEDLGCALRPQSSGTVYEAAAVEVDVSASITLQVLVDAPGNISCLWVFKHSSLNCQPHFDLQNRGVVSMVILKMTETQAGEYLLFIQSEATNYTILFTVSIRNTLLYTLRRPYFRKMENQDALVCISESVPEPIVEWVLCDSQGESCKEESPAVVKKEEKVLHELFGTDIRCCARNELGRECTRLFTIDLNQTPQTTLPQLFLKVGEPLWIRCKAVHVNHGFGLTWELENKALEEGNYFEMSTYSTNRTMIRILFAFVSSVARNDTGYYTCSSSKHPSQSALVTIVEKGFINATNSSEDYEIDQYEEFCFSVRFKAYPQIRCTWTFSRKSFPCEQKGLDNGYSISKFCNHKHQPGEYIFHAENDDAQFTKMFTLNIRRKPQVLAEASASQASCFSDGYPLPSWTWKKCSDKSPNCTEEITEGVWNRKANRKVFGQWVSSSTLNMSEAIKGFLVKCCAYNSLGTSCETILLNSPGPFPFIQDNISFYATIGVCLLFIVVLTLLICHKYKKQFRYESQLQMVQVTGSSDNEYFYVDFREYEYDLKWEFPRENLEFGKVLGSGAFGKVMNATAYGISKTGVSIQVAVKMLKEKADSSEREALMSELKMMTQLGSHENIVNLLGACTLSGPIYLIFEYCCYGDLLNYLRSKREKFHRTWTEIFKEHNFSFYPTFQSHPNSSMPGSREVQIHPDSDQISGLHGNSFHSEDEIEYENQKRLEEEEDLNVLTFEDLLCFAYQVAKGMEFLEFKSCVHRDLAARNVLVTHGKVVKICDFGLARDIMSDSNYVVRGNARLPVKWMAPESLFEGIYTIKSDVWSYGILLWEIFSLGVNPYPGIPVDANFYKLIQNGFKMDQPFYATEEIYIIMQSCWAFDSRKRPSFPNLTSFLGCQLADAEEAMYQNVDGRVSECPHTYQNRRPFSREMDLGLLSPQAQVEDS
Chain of Rho-associated protein kinase 1 (Homo sapiens) (Q13464 2-1354 limits assumed): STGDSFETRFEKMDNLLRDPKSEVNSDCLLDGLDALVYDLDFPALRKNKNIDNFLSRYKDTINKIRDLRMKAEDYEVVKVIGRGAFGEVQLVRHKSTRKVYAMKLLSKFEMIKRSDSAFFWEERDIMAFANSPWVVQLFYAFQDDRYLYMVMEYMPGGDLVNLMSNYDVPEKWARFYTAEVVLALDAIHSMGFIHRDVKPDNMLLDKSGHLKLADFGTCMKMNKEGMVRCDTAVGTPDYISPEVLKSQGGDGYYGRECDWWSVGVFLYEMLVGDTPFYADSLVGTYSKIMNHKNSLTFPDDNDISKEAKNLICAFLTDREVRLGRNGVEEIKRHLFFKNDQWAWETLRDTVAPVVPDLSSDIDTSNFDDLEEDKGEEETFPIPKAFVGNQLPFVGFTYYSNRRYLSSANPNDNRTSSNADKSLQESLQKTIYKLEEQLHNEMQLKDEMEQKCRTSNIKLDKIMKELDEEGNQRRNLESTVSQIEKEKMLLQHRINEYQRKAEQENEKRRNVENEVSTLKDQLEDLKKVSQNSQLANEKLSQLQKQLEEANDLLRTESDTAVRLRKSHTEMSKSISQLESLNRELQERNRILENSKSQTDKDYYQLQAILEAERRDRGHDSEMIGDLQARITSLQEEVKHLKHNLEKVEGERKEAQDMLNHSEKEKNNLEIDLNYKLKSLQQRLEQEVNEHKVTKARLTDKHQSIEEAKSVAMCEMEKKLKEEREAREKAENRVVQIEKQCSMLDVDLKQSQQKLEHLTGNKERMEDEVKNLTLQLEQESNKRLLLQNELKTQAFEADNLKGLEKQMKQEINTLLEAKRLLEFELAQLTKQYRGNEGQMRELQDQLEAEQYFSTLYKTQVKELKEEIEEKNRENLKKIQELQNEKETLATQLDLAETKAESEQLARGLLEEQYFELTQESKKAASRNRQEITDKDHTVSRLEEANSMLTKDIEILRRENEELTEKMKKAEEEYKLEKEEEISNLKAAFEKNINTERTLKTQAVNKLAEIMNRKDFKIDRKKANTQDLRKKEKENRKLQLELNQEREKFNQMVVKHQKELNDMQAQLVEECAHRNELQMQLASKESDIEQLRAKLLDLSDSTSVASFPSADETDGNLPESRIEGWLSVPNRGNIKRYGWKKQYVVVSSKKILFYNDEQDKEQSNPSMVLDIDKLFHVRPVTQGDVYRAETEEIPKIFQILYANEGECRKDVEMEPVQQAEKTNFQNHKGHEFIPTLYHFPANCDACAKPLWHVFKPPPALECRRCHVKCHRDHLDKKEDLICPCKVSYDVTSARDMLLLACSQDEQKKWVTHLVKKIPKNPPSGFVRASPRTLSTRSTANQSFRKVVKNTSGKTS
Chain of Serine/threonine-protein kinase RAF and Dual specificity mitogen-activated protein kinase kinase 1 (Raf/MEK) (Homo sapiens) (P04049 whole entry, looked up): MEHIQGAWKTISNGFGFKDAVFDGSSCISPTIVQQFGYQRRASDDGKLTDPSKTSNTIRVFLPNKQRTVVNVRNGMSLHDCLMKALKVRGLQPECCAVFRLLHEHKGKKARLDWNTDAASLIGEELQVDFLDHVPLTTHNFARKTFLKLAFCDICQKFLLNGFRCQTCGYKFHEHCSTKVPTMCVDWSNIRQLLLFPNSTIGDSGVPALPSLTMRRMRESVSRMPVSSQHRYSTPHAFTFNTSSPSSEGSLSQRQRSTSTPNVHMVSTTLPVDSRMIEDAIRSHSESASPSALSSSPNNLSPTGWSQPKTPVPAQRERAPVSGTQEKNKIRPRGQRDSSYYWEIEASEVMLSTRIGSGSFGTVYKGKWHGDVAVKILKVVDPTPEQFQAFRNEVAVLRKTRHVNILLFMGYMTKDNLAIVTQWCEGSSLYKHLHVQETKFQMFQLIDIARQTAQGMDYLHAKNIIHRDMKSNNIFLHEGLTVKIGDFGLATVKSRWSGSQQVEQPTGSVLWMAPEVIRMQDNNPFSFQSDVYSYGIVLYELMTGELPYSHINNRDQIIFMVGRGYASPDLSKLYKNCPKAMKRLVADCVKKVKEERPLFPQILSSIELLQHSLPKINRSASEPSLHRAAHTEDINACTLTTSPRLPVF
Chain of Serine/threonine-protein kinase RAF and Dual specificity mitogen-activated protein kinase kinase 1 (Raf/MEK) (Homo sapiens) (Q02750 whole entry, looked up): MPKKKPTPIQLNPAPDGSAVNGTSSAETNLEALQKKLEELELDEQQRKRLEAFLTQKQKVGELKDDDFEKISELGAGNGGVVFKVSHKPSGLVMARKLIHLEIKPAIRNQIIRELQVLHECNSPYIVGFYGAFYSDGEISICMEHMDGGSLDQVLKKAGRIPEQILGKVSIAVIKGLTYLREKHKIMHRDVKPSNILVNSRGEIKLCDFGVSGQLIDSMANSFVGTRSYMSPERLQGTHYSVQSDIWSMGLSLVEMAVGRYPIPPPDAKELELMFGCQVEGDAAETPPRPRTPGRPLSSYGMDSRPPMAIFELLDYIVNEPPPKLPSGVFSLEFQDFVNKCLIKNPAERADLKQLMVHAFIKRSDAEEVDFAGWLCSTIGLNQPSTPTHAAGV
Chain of Tyrosine-protein kinase Fyn (Homo sapiens) (P06241 2-537 limits assumed): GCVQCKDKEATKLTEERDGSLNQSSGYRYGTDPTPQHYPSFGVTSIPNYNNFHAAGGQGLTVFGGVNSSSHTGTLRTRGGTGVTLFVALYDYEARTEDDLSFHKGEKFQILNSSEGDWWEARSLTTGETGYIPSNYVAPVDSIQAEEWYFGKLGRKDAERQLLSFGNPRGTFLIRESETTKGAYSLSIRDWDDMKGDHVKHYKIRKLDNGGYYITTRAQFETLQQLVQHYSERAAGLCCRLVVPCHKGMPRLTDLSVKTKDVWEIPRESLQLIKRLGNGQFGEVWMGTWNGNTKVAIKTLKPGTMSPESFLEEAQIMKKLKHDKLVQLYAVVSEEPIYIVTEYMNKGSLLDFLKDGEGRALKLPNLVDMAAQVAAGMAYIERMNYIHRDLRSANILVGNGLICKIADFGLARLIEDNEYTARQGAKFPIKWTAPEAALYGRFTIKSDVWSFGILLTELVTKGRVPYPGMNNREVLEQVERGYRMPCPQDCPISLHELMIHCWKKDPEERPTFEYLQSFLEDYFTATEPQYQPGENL

As to `COc1ccccc1-n1ncc2c3c(c4cccn4c21)C(=O)NC3=O`, the pIC50 in data set [1] is 6.00.
Turning to `O=C1NC(=O)c2c1c1cnn(-c3ccccc3)c1n1cccc21`, the pIC50 in [1] was 5.77.
For the compound `Cc1ccccc1-n1nc(C)c2c3c(c4cccn4c21)C(=O)NC3=O`, the pIC50 in [1] was 6.36.
For `O=C1NC(=O)c2c1c1cnn(-c3ccccc3Cl)c1n1cccc21`, the pIC50 in data set [1] was 6.09.
On to `Cc1nn(-c2ccccc2)c2c1c1c(c3cccn32)C(=O)NC1=O`, for which the pIC50 in data set [1] was 6.16.
As to `Cc1ccccc1-n1ncc2c3c(c4cccn4c21)C(=O)NC3=O`, the pIC50 in data set [1] is 5.92.
Turning to `Cc1nn(-c2ccc(Cl)cc2Cl)c2c1c1c(c3cccn32)C(=O)NC1=O`, the inhibition result in data set [2], in data set [3] and in [11] was “Active” throughout. In addition, the inhibition entry in data set [4] and in data set [26] was “inactive” in each case. Besides, the inhibition (in data set [5]; in [6]; in data set [7]; in data set [8]; in [9]; in the data set listed under Homo sapiens [10]) was below 10% throughout. The inhibition in data set [12], in data set [13], in data set [14], in data set [15], in data set [16] and in data set [17] was below 10% throughout. The inhibition in data set [18] was below 10%; in [19], 13.7%; in data set [20], 30%; in data set [21], 98.3%; in data set [22], below 10%. The Ratio IC50 in the data set listed under Homo sapiens [23] is above 10. Also, the pIC50 is 5.55 in [24] and 6.62 in [1]. Besides, the concentration in solution in [25] (solubility) was 3.1 µM (≈ 1.19 µg/mL).
For the compound `Cc1nn(-c2ccccc2Cl)c2c1c1c(c3cccn32)C(=O)NC1=O`, the pIC50 in data set [1] is 6.03.

A word on the pIC50: it is the IC50 on a negative log10 scale, so that one unit is a factor of ten. One may read the inhibition as the share of the control response that was lost under treatment. As usually defined, the solubility is the dissolved amount per volume that the medium holds.
